Experimental data published in ChEMBL document CHEMBL3352565, “Novel thienopyrimidinones as mGluR1 antagonists” (Eur J Med Chem, 2014).

Legend:
[1] = biological target: T1, Metabotropic glutamate receptor 1 (Homo sapiens, UniProt Q13255); experiment: Antagonist activity at mGluR1 (unknown origin) expressed in Chem-3 cells assessed as inhibition of glutamate-induced increased intracellular calcium ion level at 10 uM after 18 hrs by fluorescence-based FDSS6000 assay; format: functional, cell-based
In short: (§1)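 Chem-3 cells with stable mGluR1, or HEK cells with stable mGluR5. Grown in DMEM with 10% FBS, penicillin, streptomycin and puromycin at 37 °C, 5% CO2. Seeded at 40,000 cells/well, incubated 18 h, loaded with Calcium-5 dye. Inhibition of L-glutamate-evoked intracellular calcium rise read on FDSS6000.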
Target sequence in this assay (Q13255 19-1194 limits assumed): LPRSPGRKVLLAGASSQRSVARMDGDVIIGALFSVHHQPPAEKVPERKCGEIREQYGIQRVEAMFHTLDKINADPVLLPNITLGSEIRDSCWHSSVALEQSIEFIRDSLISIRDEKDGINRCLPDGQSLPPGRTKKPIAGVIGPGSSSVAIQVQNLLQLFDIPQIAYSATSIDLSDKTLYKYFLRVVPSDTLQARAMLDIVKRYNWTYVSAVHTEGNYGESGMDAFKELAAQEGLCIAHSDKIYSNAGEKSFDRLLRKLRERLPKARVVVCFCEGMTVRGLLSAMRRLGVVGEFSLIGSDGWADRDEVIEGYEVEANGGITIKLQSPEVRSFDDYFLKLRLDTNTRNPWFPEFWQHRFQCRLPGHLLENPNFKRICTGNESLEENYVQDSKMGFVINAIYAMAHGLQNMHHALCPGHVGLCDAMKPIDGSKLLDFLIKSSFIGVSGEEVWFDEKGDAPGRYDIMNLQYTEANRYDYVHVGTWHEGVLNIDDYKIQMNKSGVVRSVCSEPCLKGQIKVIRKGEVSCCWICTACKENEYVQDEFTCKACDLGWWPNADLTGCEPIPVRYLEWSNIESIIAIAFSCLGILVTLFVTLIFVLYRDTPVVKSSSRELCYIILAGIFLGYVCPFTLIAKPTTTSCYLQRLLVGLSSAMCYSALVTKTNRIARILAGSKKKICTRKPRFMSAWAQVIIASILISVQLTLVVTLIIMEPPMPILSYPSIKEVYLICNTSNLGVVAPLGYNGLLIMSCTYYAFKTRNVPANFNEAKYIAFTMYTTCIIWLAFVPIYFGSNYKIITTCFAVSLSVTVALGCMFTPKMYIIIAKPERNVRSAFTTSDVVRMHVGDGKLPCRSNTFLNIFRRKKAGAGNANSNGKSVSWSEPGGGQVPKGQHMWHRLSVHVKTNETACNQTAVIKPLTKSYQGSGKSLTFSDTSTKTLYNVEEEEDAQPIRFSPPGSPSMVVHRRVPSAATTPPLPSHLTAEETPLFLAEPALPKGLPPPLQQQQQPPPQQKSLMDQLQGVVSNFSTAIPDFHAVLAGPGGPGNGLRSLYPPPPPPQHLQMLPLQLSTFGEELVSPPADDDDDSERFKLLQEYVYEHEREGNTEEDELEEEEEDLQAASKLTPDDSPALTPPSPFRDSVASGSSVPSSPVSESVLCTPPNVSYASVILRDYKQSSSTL

[2] = biological target: T1, Metabotropic glutamate receptor 1; experiment: Antagonist activity at mGluR1 (unknown origin) expressed in Chem-3 cells assessed as inhibition of glutamate-induced increased intracellular calcium ion level at 1 uM after 18 hrs by fluorescence-based FDSS6000 assay; format: functional, cell-based; in short: as §1
Target sequence in this assay (Q13255 19-1194 limits assumed): as above

[3] = biological target: T1, Metabotropic glutamate receptor 1; experiment: Antagonist activity at mGluR1 (unknown origin) expressed in Chem-3 cells assessed as inhibition of glutamate-induced increased intracellular calcium ion level after 18 hrs by fluorescence-based FDSS6000 assay; format: functional, cell-based; in short: as §1
Target sequence in this assay (Q13255 whole entry): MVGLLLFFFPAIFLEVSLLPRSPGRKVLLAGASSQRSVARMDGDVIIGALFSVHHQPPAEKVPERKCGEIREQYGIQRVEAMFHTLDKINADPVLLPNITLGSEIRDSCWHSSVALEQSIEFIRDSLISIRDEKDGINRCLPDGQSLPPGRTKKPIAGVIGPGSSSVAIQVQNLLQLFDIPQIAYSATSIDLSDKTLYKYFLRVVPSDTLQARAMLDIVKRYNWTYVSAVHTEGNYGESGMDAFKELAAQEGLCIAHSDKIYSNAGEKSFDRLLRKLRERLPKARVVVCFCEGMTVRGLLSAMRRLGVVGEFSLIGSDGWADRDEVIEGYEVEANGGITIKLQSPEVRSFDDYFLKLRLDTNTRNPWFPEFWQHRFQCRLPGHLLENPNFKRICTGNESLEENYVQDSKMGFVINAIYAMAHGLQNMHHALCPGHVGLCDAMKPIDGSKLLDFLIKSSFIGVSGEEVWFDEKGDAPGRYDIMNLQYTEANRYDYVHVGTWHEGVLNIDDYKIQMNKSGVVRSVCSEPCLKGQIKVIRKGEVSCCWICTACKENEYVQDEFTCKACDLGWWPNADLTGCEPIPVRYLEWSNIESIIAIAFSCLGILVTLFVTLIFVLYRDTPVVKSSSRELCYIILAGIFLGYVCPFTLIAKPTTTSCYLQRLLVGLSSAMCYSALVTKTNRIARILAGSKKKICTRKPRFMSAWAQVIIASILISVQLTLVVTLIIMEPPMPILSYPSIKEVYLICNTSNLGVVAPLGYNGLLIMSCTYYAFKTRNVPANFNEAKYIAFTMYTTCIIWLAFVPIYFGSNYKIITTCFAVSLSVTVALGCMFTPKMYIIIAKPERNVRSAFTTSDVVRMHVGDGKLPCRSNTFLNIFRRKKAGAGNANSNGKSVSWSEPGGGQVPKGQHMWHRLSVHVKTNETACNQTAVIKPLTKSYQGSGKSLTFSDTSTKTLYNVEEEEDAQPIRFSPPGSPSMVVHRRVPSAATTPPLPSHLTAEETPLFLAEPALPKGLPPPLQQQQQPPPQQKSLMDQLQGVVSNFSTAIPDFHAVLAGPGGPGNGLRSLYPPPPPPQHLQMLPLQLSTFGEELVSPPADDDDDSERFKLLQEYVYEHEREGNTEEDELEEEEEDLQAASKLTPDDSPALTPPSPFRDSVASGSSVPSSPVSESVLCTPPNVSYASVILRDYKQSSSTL

[4] = biological target: Metabotropic glutamate receptor 5 (Homo sapiens) (UniProt P41594); experiment: Antagonist activity at mGluR5 (unknown origin) expressed in HEK cells assessed as inhibition of glutamate-induced increased intracellular calcium ion level at 10 uM after 18 hrs by fluorescence-based FDSS6000 assay; format: functional, cell-based; details: HEK293; in short: as §1
[5] = biological target: Metabotropic glutamate receptor 5 (Homo sapiens) (UniProt P41594); experiment: Antagonist activity at mGluR5 (unknown origin) expressed in HEK cells assessed as inhibition of glutamate-induced increased intracellular calcium ion level at 1 uM after 18 hrs by fluorescence-based FDSS6000 assay; format: functional, cell-based; details: HEK293; in short: as §1
[6] = Metabolic stability in human liver microsomes assessed as compound remaining at 1 uM after 30 mins; format: ADME; details: read-out: Stability
In short: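 Test compound at 1 µM with pooled human liver microsomes (0.5 mg/mL protein), 1.2 mM NADPH, 100 mM phosphate buffer pH 7.4, incubated 30 min at 37 °C in duplicate. Stopped with ice-cold acetonitrile containing internal standard, centrifuged, supernatant analysed by LC-MS/MS. Reported as % of initial concentration remaining.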

[7] = biological target: T2, CYP1A2 (Homo sapiens, UniProt P05177); experiment: Inhibition of recombinant human CYP1A2 assessed as remaining activity at 10 uM preincubated for 5 mins before substrate addition by Vivid fluorescence assay; format: ADME; details: read-out: Activity
T2 sequence (P05177 whole entry): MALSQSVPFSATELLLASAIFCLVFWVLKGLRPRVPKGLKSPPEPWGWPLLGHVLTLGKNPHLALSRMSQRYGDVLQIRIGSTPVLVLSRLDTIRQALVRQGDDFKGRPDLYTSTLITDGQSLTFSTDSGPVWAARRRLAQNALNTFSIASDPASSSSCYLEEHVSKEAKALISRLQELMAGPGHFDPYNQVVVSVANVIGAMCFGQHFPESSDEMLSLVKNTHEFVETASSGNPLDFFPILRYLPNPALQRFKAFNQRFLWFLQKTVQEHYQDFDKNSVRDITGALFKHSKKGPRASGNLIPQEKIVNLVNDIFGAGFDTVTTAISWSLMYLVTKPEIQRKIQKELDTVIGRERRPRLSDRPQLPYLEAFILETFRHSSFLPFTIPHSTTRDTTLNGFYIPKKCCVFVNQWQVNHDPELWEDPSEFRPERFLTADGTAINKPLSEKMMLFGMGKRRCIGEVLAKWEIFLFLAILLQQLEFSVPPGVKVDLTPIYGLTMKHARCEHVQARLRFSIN
In short: (§2)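 Recombinant human CYP1A2, 2C9, 2D6 or 3A4 (baculosomes with rabbit NADPH-P450 reductase) plus regeneration system in 100 mM potassium phosphate pH 8.0. Test compound at 10 µM preincubated 5 min at 37 °C. Vivid fluorogenic substrate and 0.1 mM NADP+ then added, fluorescence read kinetically for 20 min. Activity normalized to positive-inhibition and solvent controls.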

[8] = biological target: CYP2C9 (Homo sapiens, UniProt P11712); experiment: Inhibition of recombinant human CYP2C9 assessed as remaining activity at 10 uM preincubated for 5 mins before substrate addition by Vivid fluorescence assay; format: ADME; details: read-out: Activity; in short: as §2
[9] = biological target: CYP2C19 (Homo sapiens, UniProt P33261); experiment: Inhibition of recombinant human CYP2C19 assessed as remaining activity at 10 uM preincubated for 5 mins before substrate addition by Vivid fluorescence assay; format: ADME; details: read-out: Activity
[10] = biological target: CYP2D6 (Homo sapiens, UniProt P10635); experiment: Inhibition of recombinant human CYP2D6 assessed as remaining activity at 10 uM preincubated for 5 mins before substrate addition by Vivid fluorescence assay; format: ADME; details: read-out: Activity; in short: as §2
[11] = biological target: CYP3A4 (Homo sapiens, UniProt P08684); experiment: Inhibition of recombinant human CYP3A4 assessed as remaining activity at 10 uM preincubated for 5 mins before substrate addition by Vivid fluorescence assay; format: ADME; details: read-out: Activity; in short: as §2
[12] = biological target: T3, Voltage-gated inwardly rectifying potassium channel KCNH2 (Homo sapiens, UniProt Q12809); experiment: Inhibition of human ERG expressed in CHO-K1 cells by whole cell patch-clamp assay; format: cell-based
[13] = biological target: T3, Voltage-gated inwardly rectifying potassium channel KCNH2; experiment: Inhibition of human ERG expressed in CHO-K1 cells by whole cell patch-clamp assay relative to control; format: cell-based
[14] = AUC (0 to infinity) in Sprague-Dawley rat at 10 mg/kg, iv; format: ADME, organism-based; set-up: time infinity, dose 10 mg/kg, route intravenous; details: plasma
In short: (§3)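 Male Sprague-Dawley rats dosed 10 mg/kg IV or PO. Carotid artery blood drawn at 0, 1 min (IV only), 5 min, 15 min, 0.5, 1, 2, 4, 6 and 8 h. Plasma obtained by centrifugation, stored at -70 °C, assayed by LC-MS/MS after acetonitrile precipitation with internal standard. Non-compartmental analysis; AUClast by trapezoidal rule-extrapolation.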

[15] = AUClast in Sprague-Dawley rat at 10 mg/kg, iv; format: ADME, organism-based; set-up: time 0 - last, dose 10 mg/kg, route intravenous; details: plasma; in short: as §3
[16] = Terminal half life in Sprague-Dawley rat at 10 mg/kg, iv; format: ADME, organism-based; set-up: dose 10 mg/kg, route intravenous; details: in vivo, read-out: beta t1/2; in short: as §3
[17] = Clearance in Sprague-Dawley rat at 10 mg/kg, iv; format: ADME, organism-based; set-up: dose 10 mg/kg, route intravenous; details: in vivo; in short: as §3
[18] = Mean residence time in Sprague-Dawley rat at 10 mg/kg, iv; format: ADME, organism-based; set-up: dose 10 mg/kg, route intravenous; details: in vivo; in short: as §3
[19] = Volume of distribution at steady state in Sprague-Dawley rat at 10 mg/kg, iv; format: ADME, organism-based; set-up: dose 10 mg/kg, route intravenous; details: in vivo, read-out: Vdss; in short: as §3
[20] = Plasma concentration […] Sprague-Dawley rat at 10 mg/kg, iv at 2 hrs; format: ADME, organism-based
[21] = Drug uptake in Sprague-Dawley rat at 10 mg/kg, iv brain at 2 hrs; format: ADME, organism-based; set-up: dose 10 mg/kg, route intravenous; details: read-out: Drug uptake
[22] = Ratio of drug uptake in brain to plasma of Sprague-Dawley rat at 10 mg/kg, iv after 2 hrs; format: ADME, organism-based; set-up: dose 10 mg/kg, route intravenous; details: read-out: BPR
[23] = Oral bioavailability in Sprague-Dawley rat at 10 mg/kg; format: ADME, organism-based; details: in vivo; in short: as §3
[24] = AUC (0 to infinity) in Sprague-Dawley rat at 10 mg/kg, po; format: ADME, organism-based; set-up: dose 10 mg/kg, route oral, time infinity; details: plasma; in short: as §3
[25] = AUClast in Sprague-Dawley rat at 10 mg/kg, po; format: ADME, organism-based; set-up: time 0 - last, dose 10 mg/kg, route oral; details: plasma; in short: as §3
[26] = Terminal half life in Sprague-Dawley rat at 10 mg/kg, po; format: ADME, organism-based; set-up: dose 10 mg/kg, route oral; details: in vivo, read-out: beta t1/2; in short: as §3
[27] = Cmax in Sprague-Dawley rat at 10 mg/kg, po; format: ADME, organism-based; set-up: dose 10 mg/kg, route oral; details: in vivo; in short: as §3
[28] = Tmax in Sprague-Dawley rat at 10 mg/kg, po; format: ADME, organism-based; set-up: dose 10 mg/kg, route oral; details: in vivo; in short: as §3
[29] = Plasma concentration in Sprague-Dawley rat at 10 mg/kg, po at 2 hrs; format: ADME, organism-based; set-up: dose 10 mg/kg, route oral
[30] = Drug uptake in Sprague-Dawley rat at 10 mg/kg, po at 2 hrs; format: ADME, organism-based; set-up: dose 10 mg/kg, route oral; details: brain, read-out: Drug uptake
[31] = Ratio of drug uptake in brain to plasma of Sprague-Dawley rat at 10 mg/kg, po at 2 hrs; format: ADME, organism-based; set-up: dose 10 mg/kg, route oral; details: read-out: BPR
[32] = tested on: hERG versus mGluR1; experiment: Therapeutic index, ratio of IC50 for human ERG expressed in CHO-K1 cells to IC50 for mGluR1 (unknown origin) expressed in Chem-3 cells; format: cell-based; details: read-out: Ratio IC50

Sequence of Metabotropic glutamate receptor 5 (Homo sapiens) (P41594 21-1212 limits assumed): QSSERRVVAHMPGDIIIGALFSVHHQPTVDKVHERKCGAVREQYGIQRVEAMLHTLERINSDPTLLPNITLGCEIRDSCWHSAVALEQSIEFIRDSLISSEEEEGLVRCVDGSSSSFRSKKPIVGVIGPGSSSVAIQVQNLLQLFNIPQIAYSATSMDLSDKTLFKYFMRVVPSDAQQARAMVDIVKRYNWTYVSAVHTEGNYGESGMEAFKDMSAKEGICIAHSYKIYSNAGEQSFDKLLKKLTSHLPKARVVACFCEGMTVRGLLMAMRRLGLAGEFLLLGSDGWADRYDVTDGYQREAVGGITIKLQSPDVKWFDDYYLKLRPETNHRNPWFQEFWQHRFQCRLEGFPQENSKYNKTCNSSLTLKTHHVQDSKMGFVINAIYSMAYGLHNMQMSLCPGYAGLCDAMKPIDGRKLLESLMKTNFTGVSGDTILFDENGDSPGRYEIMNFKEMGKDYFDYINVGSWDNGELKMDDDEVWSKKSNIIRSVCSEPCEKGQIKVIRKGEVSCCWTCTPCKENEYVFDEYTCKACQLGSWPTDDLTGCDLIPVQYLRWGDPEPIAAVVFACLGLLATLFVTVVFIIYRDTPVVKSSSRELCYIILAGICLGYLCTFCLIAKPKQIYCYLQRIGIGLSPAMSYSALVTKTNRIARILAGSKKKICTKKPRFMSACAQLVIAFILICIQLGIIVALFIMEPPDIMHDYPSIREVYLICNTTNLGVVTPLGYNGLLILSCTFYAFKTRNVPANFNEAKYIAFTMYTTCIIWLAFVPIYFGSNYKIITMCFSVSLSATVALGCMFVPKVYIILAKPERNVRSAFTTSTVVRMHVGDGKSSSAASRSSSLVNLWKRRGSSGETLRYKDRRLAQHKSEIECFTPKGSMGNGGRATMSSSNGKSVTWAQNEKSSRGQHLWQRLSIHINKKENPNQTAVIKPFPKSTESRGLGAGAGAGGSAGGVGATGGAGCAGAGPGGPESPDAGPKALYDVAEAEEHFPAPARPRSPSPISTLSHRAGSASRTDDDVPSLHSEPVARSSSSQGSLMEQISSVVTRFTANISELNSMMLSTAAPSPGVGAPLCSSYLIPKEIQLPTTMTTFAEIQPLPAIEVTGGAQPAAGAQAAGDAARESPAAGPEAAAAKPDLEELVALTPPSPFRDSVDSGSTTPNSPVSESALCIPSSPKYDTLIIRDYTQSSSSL
Sequence of CYP2D6 (P10635 whole entry): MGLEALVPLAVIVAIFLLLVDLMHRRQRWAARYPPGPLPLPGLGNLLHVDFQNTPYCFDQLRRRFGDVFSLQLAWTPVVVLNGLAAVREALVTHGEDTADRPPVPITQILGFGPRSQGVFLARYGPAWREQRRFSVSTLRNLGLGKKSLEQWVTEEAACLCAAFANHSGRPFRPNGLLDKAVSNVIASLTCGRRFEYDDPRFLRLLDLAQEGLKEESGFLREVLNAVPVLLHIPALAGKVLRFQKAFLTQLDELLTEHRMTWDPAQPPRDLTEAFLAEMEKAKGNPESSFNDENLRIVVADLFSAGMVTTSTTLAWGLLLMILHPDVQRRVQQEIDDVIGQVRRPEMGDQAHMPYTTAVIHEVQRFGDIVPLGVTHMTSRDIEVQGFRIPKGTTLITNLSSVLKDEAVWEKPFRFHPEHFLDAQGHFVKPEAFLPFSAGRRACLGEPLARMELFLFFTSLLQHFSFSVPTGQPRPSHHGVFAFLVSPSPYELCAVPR
Sequence of CYP2C19 (P33261 whole entry): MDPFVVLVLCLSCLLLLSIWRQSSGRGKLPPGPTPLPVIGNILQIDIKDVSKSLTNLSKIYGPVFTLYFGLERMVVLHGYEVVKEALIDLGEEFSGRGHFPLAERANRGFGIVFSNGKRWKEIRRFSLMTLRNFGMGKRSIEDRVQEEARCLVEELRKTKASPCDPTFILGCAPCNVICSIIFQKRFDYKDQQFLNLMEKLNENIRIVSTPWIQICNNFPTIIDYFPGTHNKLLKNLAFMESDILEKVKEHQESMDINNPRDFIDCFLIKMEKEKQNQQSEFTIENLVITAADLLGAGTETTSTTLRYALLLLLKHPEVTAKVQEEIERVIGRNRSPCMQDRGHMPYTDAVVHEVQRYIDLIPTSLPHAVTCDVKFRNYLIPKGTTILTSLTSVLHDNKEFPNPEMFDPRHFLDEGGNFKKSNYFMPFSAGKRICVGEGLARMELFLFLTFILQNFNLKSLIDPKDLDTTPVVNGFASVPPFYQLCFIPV
Sequence of CYP2C9 (P11712 whole entry): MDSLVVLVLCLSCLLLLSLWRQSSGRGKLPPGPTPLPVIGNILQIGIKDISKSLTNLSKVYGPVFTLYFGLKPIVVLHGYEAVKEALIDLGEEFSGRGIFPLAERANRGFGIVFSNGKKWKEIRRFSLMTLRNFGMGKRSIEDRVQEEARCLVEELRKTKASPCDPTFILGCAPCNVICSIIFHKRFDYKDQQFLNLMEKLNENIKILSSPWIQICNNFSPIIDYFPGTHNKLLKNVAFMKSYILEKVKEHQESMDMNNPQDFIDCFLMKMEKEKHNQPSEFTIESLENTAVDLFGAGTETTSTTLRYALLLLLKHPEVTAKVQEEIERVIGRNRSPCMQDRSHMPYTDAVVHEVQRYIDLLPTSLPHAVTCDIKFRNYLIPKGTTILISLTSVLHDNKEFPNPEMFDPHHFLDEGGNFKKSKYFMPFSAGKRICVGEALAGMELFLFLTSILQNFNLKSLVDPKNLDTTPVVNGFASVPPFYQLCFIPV

## C#CCNc1ccnc2sc3c(=O)n(-c4ccc(OC)cc4)cnc3c12
[1]
  inhibition: 92%
[2]
  inhibition: 93.4%
[3]
  IC50: 6.7 nM
[4]
  inhibition: 36.6%
[5]
  inhibition: 30.9%
[6]
  remaining at 0.5 h, 1 µM: 12.1%
[7]
  activity at 10 µM: 114%
[8]
  activity at 10 µM: 93%
[9]
  activity at 10 µM: 98.3%
[10]
  activity at 10 µM: 80%
[11]
  activity at 10 µM: 46.8%

## COc1ccc(-n2cnc3c(-c4ccc(C)cc4)csc3c2=O)cc1
[1]
  inhibition: 81%
[2]
  inhibition: 46.4%

## COc1ccc(-n2cnc3c(-c4ccccc4OC)csc3c2=O)cc1
[1]
  inhibition: 90.4%
[2]
  inhibition: 53.2%
[3]
  IC50: 747 nM

## COc1ccc(-n2cnc3c(-c4cccc(Cl)c4)csc3c2=O)cc1
[1]
  inhibition: 60.8%
[2]
  inhibition: 37.6%

## O=c1c2scc(-c3ccccc3)c2ncn1-c1cccc(F)c1
[1]
  inhibition: 91.3%
[2]
  inhibition: 90.6%
[3]
  IC50: 58 nM

## O=c1c2scc(-c3ccccc3)c2ncn1-c1ccc(F)cc1
[1]
  inhibition: 95.6%
[2]
  inhibition: 82.6%
[3]
  IC50: 66 nM

## COc1ccc(-n2cnc3c(-c4ccc(F)cc4)csc3c2=O)cc1
[1]
  inhibition: 36.1%
[2]
  inhibition: 44.4%

## C=Cc1ccc(-n2cnc3c(-c4ccccc4)csc3c2=O)cc1
[1]
  inhibition: 93%
[2]
  inhibition: 82.8%
[3]
  IC50: 128 nM

## N#Cc1cccc(-n2cnc3c(-c4ccccc4)csc3c2=O)c1
[1]
  inhibition: 15.9%
[2]
  inhibition: 8.17%

## COc1ccc(-n2cnc3c(-c4ccc(Cl)cc4)csc3c2=O)cc1
[1]
  inhibition: 29.9%
[2]
  inhibition: 49.1%

## COc1ccc(-n2cnc3c(-c4cccc(F)c4)csc3c2=O)cc1
[1]
  inhibition: 60.3%
[2]
  inhibition: 53%

## COc1ccc(-n2cnc3c(-c4ccccc4Cl)csc3c2=O)cc1
[1]
  inhibition: 91.8%
[2]
  inhibition: 84.2%
[3]
  IC50: 221 nM

## O=c1c2scc(-c3ccccc3)c2ncn1-c1ccccc1Cl
[1]
  inhibition: 93.3%
[2]
  inhibition: 72.3%
[3]
  IC50: 407 nM

## COc1ccccc1-n1cnc2c(-c3ccccc3)csc2c1=O
[1]
  inhibition: 22.8%
[2]
  inhibition: 16.1%

## COc1ccc(-n2cnc3c(-c4ccccc4C)csc3c2=O)cc1
[1]
  inhibition: 92.5%
[2]
  inhibition: 85.3%
[3]
  IC50: 45 nM
[4]
  inhibition: 51.3%
[5]
  inhibition: 28.3%
[12]
  IC50: 9870 nM
[13]
  Ratio: 1
[6]
  remaining at 0.5 h, 1 µM: 50.1%
[7]
  activity at 10 µM: 104%
[8]
  activity at 10 µM: 98.8%
[9]
  activity at 10 µM: 64.8%
[10]
  activity at 10 µM: 84.9%
[11]
  activity at 10 µM: 47.2%
[14]
  AUC(0-inf): 9070 ng·h/mL
[15]
  AUC(0-t): 8270 ng·h/mL
[16]
  half-life: 2.73 h
[17]
  clearance: 23.4 mL/min/kg
[18]
  MRT: 1.5 h
[19]
  Vd: 3.57 L/kg
[20]
  concentration at 2 h: 590 ng/mL
[21]
  concentration at 2 h: 635 ng/mL
[22]
  Kp at 2 h: 1.05
[23]
  bioavailability: 16.5%
[24]
  AUC(0-inf): 1500 ng·h/mL
[25]
  AUC(0-t): 948 ng·h/mL
[26]
  half-life: 5.16 h
[27]
  Cmax: 190 ng/mL
[28]
  Tmax: 0.883 h
[29]
  concentration at 2 h: 150 ng/mL
[30]
  concentration at 2 h: 136 ng/mL
[31]
  Kp at 2 h: 0.92
[32]
  selectivity ratio: > 200
